Activity calls are given as the source filed them.
Legend:
[1] = molecular target: T1, Protein deacetylase HDAC6 (Homo sapiens, UniProt Q9UBN7); experiment: Inhibition of human recombinant HDAC6 using Boc-lys(Ac)-AMC as substrate preincubated for 20 mins with substrate measured after 60 mins by fluorescence analysis
T1 sequence (Q9UBN7 whole entry): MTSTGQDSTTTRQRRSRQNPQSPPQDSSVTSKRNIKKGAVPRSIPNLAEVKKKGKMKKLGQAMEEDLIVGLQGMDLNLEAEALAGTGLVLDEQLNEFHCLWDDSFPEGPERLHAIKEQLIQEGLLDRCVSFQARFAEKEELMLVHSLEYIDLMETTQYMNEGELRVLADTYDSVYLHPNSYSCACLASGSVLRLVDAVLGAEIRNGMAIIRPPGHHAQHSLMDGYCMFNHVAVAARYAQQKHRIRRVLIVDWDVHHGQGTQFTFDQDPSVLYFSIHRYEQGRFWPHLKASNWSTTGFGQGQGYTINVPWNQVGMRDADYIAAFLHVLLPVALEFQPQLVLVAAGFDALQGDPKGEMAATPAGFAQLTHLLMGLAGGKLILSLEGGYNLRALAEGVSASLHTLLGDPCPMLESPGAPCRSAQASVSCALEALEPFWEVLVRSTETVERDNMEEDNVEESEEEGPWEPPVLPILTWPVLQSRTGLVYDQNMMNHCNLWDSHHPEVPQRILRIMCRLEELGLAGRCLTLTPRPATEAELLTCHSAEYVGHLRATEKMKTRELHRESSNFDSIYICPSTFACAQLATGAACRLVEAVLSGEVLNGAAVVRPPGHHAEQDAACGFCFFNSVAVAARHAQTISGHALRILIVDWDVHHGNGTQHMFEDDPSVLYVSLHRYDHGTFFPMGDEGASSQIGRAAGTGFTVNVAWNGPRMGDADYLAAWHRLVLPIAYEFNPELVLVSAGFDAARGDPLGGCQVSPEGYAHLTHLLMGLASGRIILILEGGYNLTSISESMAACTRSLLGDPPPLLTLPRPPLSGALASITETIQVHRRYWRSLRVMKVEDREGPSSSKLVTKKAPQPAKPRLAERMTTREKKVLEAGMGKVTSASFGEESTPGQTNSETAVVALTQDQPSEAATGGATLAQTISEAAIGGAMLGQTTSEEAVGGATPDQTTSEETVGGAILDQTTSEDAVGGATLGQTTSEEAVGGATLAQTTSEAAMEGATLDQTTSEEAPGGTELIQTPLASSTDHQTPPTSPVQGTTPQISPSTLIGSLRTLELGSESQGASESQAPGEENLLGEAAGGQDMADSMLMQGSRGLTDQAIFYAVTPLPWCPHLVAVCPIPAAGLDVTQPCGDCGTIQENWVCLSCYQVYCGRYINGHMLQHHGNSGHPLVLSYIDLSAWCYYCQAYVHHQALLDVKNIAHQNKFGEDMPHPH

Histone deacetylase 1 = Histone deacetylase 1 (Homo sapiens, UniProt Q13547); experiment: Inhibition of human recombinant HDAC1 using Boc-lys(Ac)-AMC as substrate preincubated for 20 mins with substrate measured after 60 mins by fluorescence analysis
[2] = molecular target: T2, Histone deacetylase-like amidohydrolase (Alcaligenes sp. (strain DSM 11172) (Bordetella sp. (strain FB188))) (UniProt Q70I53); experiment: Inhibition of Bordetella sp. (strain FB188) N-terminus His-tagged HDAH expressed in Escherichia coli BL21 (DE3) up to 100 uM; settings: Alcaligenaceae bacterium FB188
T2 sequence (whole entry): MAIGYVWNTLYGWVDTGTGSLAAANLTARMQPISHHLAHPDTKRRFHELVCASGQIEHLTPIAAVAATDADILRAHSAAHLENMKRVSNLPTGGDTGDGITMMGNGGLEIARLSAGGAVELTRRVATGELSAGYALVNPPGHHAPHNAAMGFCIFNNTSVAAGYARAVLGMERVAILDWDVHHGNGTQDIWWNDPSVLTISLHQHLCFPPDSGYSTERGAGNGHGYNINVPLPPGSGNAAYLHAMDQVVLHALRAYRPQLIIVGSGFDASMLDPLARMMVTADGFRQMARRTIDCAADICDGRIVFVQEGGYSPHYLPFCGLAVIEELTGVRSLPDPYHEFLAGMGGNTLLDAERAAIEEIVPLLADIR
Summary of the method: (§1)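 Recombinant N-terminal His6-tagged HDAH from Bordetella strain FB188, expressed in E. coli BL21, purified on zinc-loaded His-Trap column, eluted with 500 mM imidazole, dialyzed into assay buffer (>98% pure by SDS-PAGE). Tested directly against compounds; thiols generated in situ from disulfides with TCEP.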

A549 = experiment: Growth inhibition of human A549 cells after 96 hrs by sulphorhodamine B assay; assay type: functional; settings: A549, 96 h
Summary of the method: (§2)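 SRB growth assay; MCF7 and WI38 seeded 4000 cells/well, A549 2000 cells/well, attached overnight, then exposed to freshly made drug solutions (0.1 to 50 μM) for 96 h. Fixed with cold 10% TCA, stained with 0.4% SRB; absorbance at 540 nm as percent of untreated control, IC50 from mean absorbance.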

MCF7 = experiment: Growth inhibition of human MCF7 cells after 96 hrs by sulphorhodamine B assay; assay type: functional; settings: MCF7, 96 h; summary of the method: as §2
[3] = Growth inhibition of human WI38 cells after 96 hrs by sulphorhodamine B assay; assay type: cell-based; settings: WI-38 cells; summary of the method: as §2
[4] = molecular target: DNA (cytosine-5)-methyltransferase 1 (Homo sapiens, UniProt P26358); experiment: Inhibition of full length N-terminal His6-tagged human DNMT1 at 120 uM after 1 hr by fluorescence analysis
Summary of the method: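 Baculovirus-expressed DNMT1 (80 nM final) with SAM (10 μM final) and hemimethylated hairpin oligo (125 nM final) in MOPS buffer pH 6.5 with 1 mM DTT, 1 h room temperature. Stopped with Gla1 plus 125 μM SAH, developed 7 h; fluorescence Ex 485/Em 520 nm. Thiols made in situ by TCEP reduction; no SAM as full-inhibition control.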

[5] = molecular target: T3, Histone deacetylase-like amidohydrolase (Alcaligenes sp. (strain DSM 11172) (Bordetella sp. (strain FB188)), UniProt Q70I53); experiment: Inhibition of Bordetella sp. (strain FB188) N-terminus His-tagged HDAH expressed in Escherichia coli BL21 (DE3); design: species or system Alcaligenaceae bacterium FB188; summary of the method: as §1
T3 sequence (Q70I53 whole entry): T2 sequence (whole entry)

Chain of Histone deacetylase 1 (Q13547 whole entry): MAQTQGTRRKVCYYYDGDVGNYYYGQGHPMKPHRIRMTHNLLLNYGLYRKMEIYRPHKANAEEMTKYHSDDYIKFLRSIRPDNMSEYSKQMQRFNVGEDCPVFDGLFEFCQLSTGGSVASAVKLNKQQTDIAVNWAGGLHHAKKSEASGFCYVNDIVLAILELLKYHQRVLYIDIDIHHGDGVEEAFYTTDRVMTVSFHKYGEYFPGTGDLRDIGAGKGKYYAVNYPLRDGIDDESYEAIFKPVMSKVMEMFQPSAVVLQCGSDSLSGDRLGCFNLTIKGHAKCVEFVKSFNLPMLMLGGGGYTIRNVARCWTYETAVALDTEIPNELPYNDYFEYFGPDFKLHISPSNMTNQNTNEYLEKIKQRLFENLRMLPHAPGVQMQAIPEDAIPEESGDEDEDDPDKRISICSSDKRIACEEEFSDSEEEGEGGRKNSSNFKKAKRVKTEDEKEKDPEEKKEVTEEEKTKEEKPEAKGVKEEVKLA
Chain of DNA (cytosine-5)-methyltransferase 1 (P26358 whole entry): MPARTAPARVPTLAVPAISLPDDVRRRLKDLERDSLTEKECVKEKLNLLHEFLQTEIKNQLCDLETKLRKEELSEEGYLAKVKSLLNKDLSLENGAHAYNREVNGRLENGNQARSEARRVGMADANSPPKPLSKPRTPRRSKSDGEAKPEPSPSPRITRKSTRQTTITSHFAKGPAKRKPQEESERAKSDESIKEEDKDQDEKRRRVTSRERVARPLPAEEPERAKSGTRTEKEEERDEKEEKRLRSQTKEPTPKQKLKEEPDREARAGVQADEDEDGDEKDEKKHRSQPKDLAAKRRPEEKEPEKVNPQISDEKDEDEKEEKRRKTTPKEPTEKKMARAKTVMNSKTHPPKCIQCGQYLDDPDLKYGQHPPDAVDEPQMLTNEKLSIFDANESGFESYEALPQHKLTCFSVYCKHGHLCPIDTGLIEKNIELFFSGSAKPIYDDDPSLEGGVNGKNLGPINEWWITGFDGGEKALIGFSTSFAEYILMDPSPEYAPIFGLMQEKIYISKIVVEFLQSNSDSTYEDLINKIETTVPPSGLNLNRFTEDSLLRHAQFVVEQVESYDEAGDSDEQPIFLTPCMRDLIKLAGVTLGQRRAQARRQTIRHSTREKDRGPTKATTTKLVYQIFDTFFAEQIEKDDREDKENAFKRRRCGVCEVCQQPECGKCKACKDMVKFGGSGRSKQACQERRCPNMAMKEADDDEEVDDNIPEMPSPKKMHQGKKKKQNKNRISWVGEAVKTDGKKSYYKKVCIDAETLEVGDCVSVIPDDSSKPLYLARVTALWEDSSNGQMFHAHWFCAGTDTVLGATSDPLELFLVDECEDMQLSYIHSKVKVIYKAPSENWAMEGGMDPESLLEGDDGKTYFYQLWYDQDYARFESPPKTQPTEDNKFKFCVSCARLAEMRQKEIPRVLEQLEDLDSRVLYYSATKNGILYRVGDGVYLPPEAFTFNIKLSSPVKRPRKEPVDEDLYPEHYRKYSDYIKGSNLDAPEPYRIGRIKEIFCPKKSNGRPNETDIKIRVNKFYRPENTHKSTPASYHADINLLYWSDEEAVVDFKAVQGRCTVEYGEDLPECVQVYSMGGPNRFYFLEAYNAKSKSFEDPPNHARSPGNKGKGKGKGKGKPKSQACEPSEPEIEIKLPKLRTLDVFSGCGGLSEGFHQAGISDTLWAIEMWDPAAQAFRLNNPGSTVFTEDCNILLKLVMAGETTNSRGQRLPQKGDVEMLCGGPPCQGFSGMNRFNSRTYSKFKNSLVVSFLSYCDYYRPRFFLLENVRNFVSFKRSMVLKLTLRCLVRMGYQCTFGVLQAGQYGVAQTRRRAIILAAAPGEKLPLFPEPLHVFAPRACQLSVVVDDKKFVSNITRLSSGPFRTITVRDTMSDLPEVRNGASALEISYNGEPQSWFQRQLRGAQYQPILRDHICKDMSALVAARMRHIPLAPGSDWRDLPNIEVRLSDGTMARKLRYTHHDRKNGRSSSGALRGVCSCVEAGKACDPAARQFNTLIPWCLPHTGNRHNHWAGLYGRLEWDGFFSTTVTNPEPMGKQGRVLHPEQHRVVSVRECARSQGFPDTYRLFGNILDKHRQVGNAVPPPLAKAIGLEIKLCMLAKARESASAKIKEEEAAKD

## CSCCNC(=O)/C(Cc1ccc(O)c(Br)c1)=N/N
[1]
  IC50: > 50 µM
Histone deacetylase 1
  IC50: 50 µM
[2]
  inhibition: inactive
A549
  GI50: > 50 µM
MCF7
  GI50: > 50 µM
[3]
  GI50 at 96 h: > 50 µM

## CO/N=C(\Cc1ccc(O)c(Br)c1)C(=O)NCCSC
[1]
  IC50: > 50 µM
Histone deacetylase 1
  IC50: 11 µM
[2]
  inhibition: inactive
A549
  GI50: > 50 µM
MCF7
  GI50: > 50 µM
[3]
  GI50 at 96 h: > 50 µM

## COc1ccc(C/C(=N\O)C(=O)NCCS)cc1Br
[1]
  IC50: 3.2 µM
Histone deacetylase 1
  IC50: 0.0018 µM
[2]
  inhibition: inactive
[4]
  inhibition: inactive
A549
  GI50: 0.16 µM
MCF7
  GI50: 0.61 µM
[3]
  GI50 at 96 h: 1.13 µM

## O=C(NCCS)/C(Cc1ccccc1)=N/O
[1]
  IC50: 3.3 µM
Histone deacetylase 1
  IC50: 0.012 µM
[2]
  inhibition: inactive
[4]
  inhibition: inactive
A549
  GI50: 15.2 µM
MCF7
  GI50: 9.38 µM
[3]
  GI50 at 96 h: 10.9 µM

## O=C(CCCNC(=O)/C(Cc1ccc(O)c(Br)c1)=N/O)NO
[1]
  IC50: 1.7 µM
Histone deacetylase 1
  IC50: 0.31 µM
[2]
  inhibition: Active
[5]
  IC50: 5.25 µM

## COc1cc(C/C(=N\O)C(=O)NCCS)cc(Br)c1OC
[1]
  IC50: 0.51 µM
Histone deacetylase 1
  IC50: 0.001 µM
[2]
  inhibition: inactive
[4]
  inhibition: inactive
A549
  GI50: 4.4 µM
MCF7
  GI50: 2.25 µM
[3]
  GI50 at 96 h: 4.31 µM

## O=C(NCCSSCCNC(=O)/C(Cc1ccc(F)c(Br)c1)=N/O)/C(Cc1ccc(F)c(Br)c1)=N/O
[2]
  inhibition: inactive
A549
  GI50: 2.73 µM
MCF7
  GI50: 1 µM
[3]
  GI50 at 96 h: 1.8 µM

## O=C(NCCSSCCNC(=O)/C(Cc1ccccc1)=N/O)/C(Cc1ccccc1)=N/O
[2]
  inhibition: inactive
A549
  GI50: 16.3 µM
MCF7
  GI50: 11.1 µM
[3]
  GI50 at 96 h: > 50 µM

## COc1cc(C/C(=N\O)C(=O)NCCSSCCNC(=O)/C(Cc2cc(Br)c(OC)c(OC)c2)=N/O)cc(Br)c1OC
[2]
  inhibition: inactive
A549
  GI50: 2.51 µM
MCF7
  GI50: 0.72 µM
[3]
  GI50 at 96 h: 2.14 µM

From ChEMBL document CHEMBL2046381, “Defining the mechanism of action and enzymatic selectivity of psammaplin A against its epigenetic targets” (J Med Chem, 2012)
